Data as given in PubChem BioAssay AID2626 (Vanderbilt High Throughput Screening Facility, 2010).
Active and inactive are the calls of the source.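 The calls were made as follows: active = response above about half the acetylcholine maximum when tested at 10 µM with a low acetylcholine dose; inactive = response below half the acetylcholine maximum.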

Each molecule was assayed against Muscarinic acetylcholine receptor M1 (Rattus norvegicus) (UniProt P08482) (assay: enhancement of submaximal ACh response at M1 – ACh EC20, CHO cells (AID 2626)). Conditions: CHO rM1 cells, calcium response with ACh EC20; at 10 µM; active compounds read high.
Summary of the method: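 System – CHO cells with rat M1 receptor · Probe or stimulus – acetylcholine near EC20 · Measure – enhancement of acetylcholine response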

Chain of Muscarinic acetylcholine receptor M1 (Rattus norvegicus) (P08482 whole entry, looked up): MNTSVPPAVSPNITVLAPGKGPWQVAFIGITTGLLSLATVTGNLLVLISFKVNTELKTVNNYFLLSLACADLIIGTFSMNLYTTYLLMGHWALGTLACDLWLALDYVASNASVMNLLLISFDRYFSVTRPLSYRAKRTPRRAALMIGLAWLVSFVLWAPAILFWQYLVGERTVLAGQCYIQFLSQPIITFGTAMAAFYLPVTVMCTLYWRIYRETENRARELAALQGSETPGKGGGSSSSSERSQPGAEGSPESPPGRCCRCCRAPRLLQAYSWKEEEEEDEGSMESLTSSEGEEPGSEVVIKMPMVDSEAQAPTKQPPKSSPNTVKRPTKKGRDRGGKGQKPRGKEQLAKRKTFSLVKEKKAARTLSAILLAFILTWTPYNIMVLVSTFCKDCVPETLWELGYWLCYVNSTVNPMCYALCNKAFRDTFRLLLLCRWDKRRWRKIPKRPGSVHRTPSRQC

SMILES	% of ACh max response (PAM)
CS(=O)(=O)c1cn(Cc2ccccc2Cl)c2ccccc12	26.3% (inactive)
O=C(O)CS(=O)(=O)c1cn(Cc2cc(Br)ccc2F)c2ccccc12	18.1% (inactive)
Cc1cc(NC(=O)C(Cc2ccccc2F)S(=O)(=O)c2cn(Cc3ccccc3F)c3ccccc23)no1 (stereo not drawn)	44.5% (inactive)
Cc1cc(NC(=O)CS(=O)(=O)c2cn(Cc3ccc(F)cc3F)c3ccccc23)no1	51.6%
O=C(CS(=O)(=O)c1cn(Cc2cc(Br)ccc2F)c2ccccc12)Nc1ccccc1	13.9% (inactive)
Cc1cc(NC(=O)CSc2cn(Cc3ccccc3Cl)c3ccccc23)no1	26.7% (inactive)
Cc1cc(NC(=O)C(Cc2ccc(F)cc2F)S(=O)(=O)c2cn(Cc3ccc(F)cc3F)c3ccccc23)no1 (stereo not drawn)	38.5% (inactive)
Cc1cc(NC(=O)CS(=O)(=O)c2cn(Cc3ccc(F)c(Br)c3)c3ccccc23)no1	24% (inactive)
Cc1cc(NC(=O)CSc2cn(Cc3cccc(Br)c3)c3ccccc23)no1	26.9% (inactive)
COc1ccc(Cn2cc(S(=O)(=O)CC(=O)Nc3cc(C)on3)c3ccccc32)cc1	54.8%
Cc1cc(NC(=O)CS(=O)(=O)c2cn(Cc3ccc(Cl)cc3)c3ccccc23)no1	30.8% (inactive)
Cc1cc(NC(=O)CS(=O)(=O)c2cn(Cc3cccc(-c4ccc(N5CCOCC5)nc4)c3)c3ccccc23)no1	18.5% (inactive)
Cc1cc(NC(=O)CS(=O)(=O)c2cn(Cc3ccc(Br)cc3F)c3ccccc23)no1	27.7% (inactive)
Cc1cc(NC(=O)CS(=O)(=O)c2cn(Cc3cccc(-c4cnn(CC(C)C)c4)c3)c3ccccc23)no1	24.4% (inactive)
Cc1cc(NC(=O)CS(=O)(=O)c2cn(Cc3cccc(-c4ccc(N5CCNCC5)nc4)c3)c3ccccc23)no1	43.6% (inactive)
Cc1cc(NC(=O)CS(=O)(=O)c2c[nH]c3ccccc23)no1	29% (inactive)
Cc1cc(NC(=O)CS(=O)(=O)c2cn(Cc3cccc(-c4ccc(Cl)nc4)c3)c3ccccc23)no1	26.4% (inactive)

SMILES	% of ACh max response (PAM)
Cc1cc(NC(=O)CS(=O)(=O)c2cn(Cc3cccc(-c4ccc(N5CCCC5)nc4)c3)c3ccccc23)no1	33.3% (inactive)
COC(=O)CS(=O)(=O)c1cn(Cc2cc(Br)ccc2F)c2ccccc12	7.5% (inactive)
Cc1cc(NC(=O)CS(=O)(=O)c2cn(Cc3cccc(C#N)c3)c3ccccc23)no1	52.7%
Cc1cc(NC(=O)CS(=O)(=O)c2cn(Cc3ccc4c(c3)OCO4)c3ccccc23)no1	35.8% (inactive)
Cc1cc(NC(=O)C(Cc2ccc(OC(F)(F)F)cc2)S(=O)(=O)c2cn(Cc3ccc(OC(F)(F)F)cc3)c3ccccc23)no1 (stereo not drawn)	28.7% (inactive)
COc1ccccc1Cn1cc(S(=O)(=O)CC(=O)Nc2cc(C)on2)c2ccccc21	30.6% (inactive)
Cc1cc(NC(=O)C(C)S(=O)(=O)c2cn(Cc3cc(Br)ccc3F)c3ccccc23)no1 (stereo not drawn)	19.7% (inactive)
Cc1cc(NC(=O)C(C)S(=O)(=O)c2cn(Cc3cc(Br)cc(Br)c3)c3ccccc23)no1 (stereo not drawn)	17.7% (inactive)
Cc1cc(NC(=O)CS(=O)c2cn(Cc3cccc(Cl)c3)c3ccccc23)no1 (stereo not drawn)	72.4%
Cc1cc(NC(=O)CS(=O)(=O)c2cn(Cc3ccc(C(F)(F)F)cc3)c3ccccc23)no1	30.4% (inactive)
Cc1cc(NC(=O)CS(=O)(=O)c2cn(Cc3ccccc3F)c3ccccc23)no1	52.9%
Cc1cc(NC(=O)C(Cc2cccc(Cl)c2)S(=O)(=O)c2cn(Cc3cccc(Cl)c3)c3ccccc23)no1 (stereo not drawn)	42.1% (inactive)
Cc1cc(NC(=O)CSc2c[nH]c3ccccc23)no1	28.8% (inactive)
Cc1cc(NC(=O)CS(=O)(=O)c2cn(Cc3ccc(F)nc3)c3ccccc23)no1	41.2% (inactive)
Cc1cc(NC(=O)CS(=O)(=O)c2cn(Cc3cc(Br)cc(Br)c3)c3ccccc23)no1	12.7% (inactive)
Cc1cc(NC(=O)CS(=O)(=O)c2cn(Cc3ccc(OC(F)(F)F)cc3)c3ccccc23)no1	28.7% (inactive)
